A selection: hits, their analogues and other compounds. The true share with any hit is near 2.3%.
HTRA1 inhibitor: blocks human HTRA1 serine peptidase; Q92743; recombinant HTRA1, FP-rhodamine activity-based probe, fluorescence polarization; inhibition, % at 5.96 µM; actives 0.5% (n = 340,000); AID 504803; in the data active means inhibition above about 36%;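 further: 0% = enzyme with DMSO and 100% = wells lacking enzyme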
SIAE primary: human SIAE inhibition, primary screen | actives 0.69% (n = 370,000) | inhibition, % at 9.66 µM | SIAE FP-Rh probe binding, fluorescence polarization | Q9HAT2;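 active means inhibition above a cutoff: mean of compounds within the control limits plus 3 SD of those, cut at about 17% in these data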;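 further: 0% = plate median of compound wells and 100% = probe without SIAE protein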
TCR CD3 inh: inhibitors of human TCR-CD3 interaction. TAMRA-labeled TCR probe fluorescence, biochemical. inhibition, % at 9.4 µM. actives 0.37% (n = 360,000). AID 651800;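 further: recombinant mutant TCR 2C K166C tagged with TAMRA read by polarization; 0% = receptor in buffer alone and 100% = receptor with positive control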
ABHD4 inh: inhibits mouse alpha/beta hydrolase domain 4; actives 0.54% (n = 370,000); AID 720543; Q8VD66; inhibition, % at 8.92 µM; purified mABHD4, FP-Rh probe fluorescence polarization;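 active means inhibition exceeding the mean over every tested compound plus 3 SD, cut at about 30% in these data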;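 further: 0% = plate median of compound wells and 100% = S159A mutant with DMSO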
Target sequence (Q8VD66 whole entry, looked up, the tested form may be a part): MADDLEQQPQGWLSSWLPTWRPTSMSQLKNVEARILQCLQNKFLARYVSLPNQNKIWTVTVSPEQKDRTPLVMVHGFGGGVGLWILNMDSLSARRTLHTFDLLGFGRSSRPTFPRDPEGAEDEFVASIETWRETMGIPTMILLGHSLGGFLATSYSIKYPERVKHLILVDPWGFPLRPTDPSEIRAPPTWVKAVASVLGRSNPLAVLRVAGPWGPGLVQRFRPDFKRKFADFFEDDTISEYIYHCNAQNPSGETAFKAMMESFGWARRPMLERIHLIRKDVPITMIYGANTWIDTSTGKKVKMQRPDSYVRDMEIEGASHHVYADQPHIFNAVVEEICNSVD
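System: mouse ABHD4 enzyme, wild type / Medium: HEPES pH 7.0, NaCl, Pluronic buffer / Reagent: FP-Rh activity-based fluorescent probe / Control set: S159A mutant high control, sample median low control / Detection: fluorescence polarization with parallel and perpendicular emission, 525/598 nm / Schedule: 45 min + 60 min at 25 °C / Compound dosing: 8.92 µM, single dose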
pPAFAH inh: pPAFAH (human) enzyme inhibition | Q13093 | actives 1.5% (n = 330,000) | recombinant pPAFAH, FP-rhodamine probe fluorescence polarization | inhibition, % at 3.39 µM;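 active means inhibition above the mean inhibition across the screen plus 3 SD, cut at about 25% in these data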;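 further: inhibitors block binding of the rhodamine activity-based probe so polarization drops; 0% = enzyme with DMSO and 100% = wells lacking pPAFAH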
HTRA1 conf: HTRA1 (human) inhibition, confirmation; inhibition, % at 5.96 µM; shares compounds with HTRA1 inhibitor; actives 66% (n = 1,600); recombinant HTRA1, FP-rhodamine activity-based probe, fluorescence polarization; AID 540248;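 active means mean inhibition over three repeats above a set limit taken from the earlier primary screen, cut at about 37% in these data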;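 further: 0% = HTRA1 with DMSO and 100% = wells lacking HTRA1; inhibitors block probe binding so polarization drops and inhibition rises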
BSA TAMRA ctr: BSA probe counter-screen for TCR-CD3 inhibitors; shares compounds with TCR CD3 inh; TAMRA-labeled BSA probe fluorescence counterscreen; inhibition, % at 9.4 µM; actives 10% (n = 1,200); AID 652035; in the data active means inhibition above about 23%;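 further: 0% = buffer low control and 100% = reference high control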
TCR-CD3 inh conf: TCR-CD3 interaction inhibition, confirmation; shares compounds with TCR CD3 inh; TAMRA-labeled TCR probe fluorescence binding assay; inhibition, % at 9.4 µM; actives 48% (n = 1,200); AID 652036
ABHD4 confirm: confirmation of mouse ABHD4 inhibitors; shares compounds with ABHD4 inh; purified mABHD4, FP-Rh probe fluorescence polarization; inhibition, % at 8.92 µM; actives 55% (n = 1,800); AID 720658;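 active means mean inhibition across replicates above the hit cutoff set in the primary screen, cut at about 30% in these data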;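 further: 0% = wild-type ABHD4 with DMSO and 100% = catalytically dead S159A mutant with DMSO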
SIAE inh conf: confirmation of human SIAE inhibitors. shares compounds with SIAE primary. inhibition, % at 9.66 µM. SIAE FP-Rh activity-based probe, fluorescence polarization. actives 13% (n = 2,300);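 active means mean inhibition of the replicates above the hit cutoff set in the primary screen, cut at about 17% in these data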;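 further: 0% = SIAE with DMSO and probe and 100% = probe without SIAE; inhibitors lower polarization as more probe stays unbound to SIAE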
* = called active by the depositor; . = not tested or not shown; + = active, no number. Unless noted, no stated cut-off is given here; in the data, active means inhibition above about 19%; inactive means the rest.

SMILES	HTRA1 inhibitor	SIAE primary	TCR CD3 inh	ABHD4 inh	pPAFAH inh	HTRA1 conf	ABHD4 confirm	SIAE inh conf	others
COc1cc(C(C[N+](=O)[O-])c2c(C)cc3ccccn23)ccc1O (stereo not drawn)	40*	19*	7	30*	23	40*	13	6
Fc1cccc(Cl)c1CN1CCN(c2ncc(Cc3ccccc3)cn2)CC1	.	0	-7	-2	.	.	.	.
O=C(N/N=C/c1ccc(O)c2ncccc12)c1cccc(Br)c1	67*	29*	0	9	27*	59*	.	13
O=C(Nc1cc(F)cc(F)c1)c1ccc(NCCc2ccccc2)c([N+](=O)[O-])c1	-3	3	8	-11	-4	.	.	.
Oc1ccc(NCc2ccccc2OCc2ccccc2F)cc1	63*	34*	11	49*	31*	21	50*	10
COc1cc(NC(=O)CCCOc2ccc(Cl)cc2Cl)c(C(=O)O)cc1OC	-2	-1	-3	2	16	.	.	.
O=C1c2ccccc2-c2onc3ccc(N4CCCC4)c1c23	91*	76*	111*	99*	.	27	70*	56*	BSA TAMRA ctr=186*;TCR-CD3 inh conf=145*
O=C(C1CCCN1S(=O)(=O)c1ccc(F)cc1)N1CCc2ccccc2C1 (stereo not drawn)	.	-2	.	-2	.	.	.	.
Cc1cc(O)ccc1C1(c2ccc(O)cc2C)OC(=O)c2ccccc21	-59	-17	-3	-46	9	.	.	.
S=C(Nc1ccc(Nc2ccccc2)cc1)Nc1ccccn1	38*	32*	0	6	7	40*	.	3
COC(=O)[C@]12C[C@H](CC(=O)NCCc3ccccc3OC)C(=O)N(Cc3ccccc3)C1=C[C@H](C(C)(C)C)O[C@@H]2C	.	1	5	-7	.	.	.	.
O=C(CCCn1c(SCC(=O)c2ccc(O)c(O)c2)nc2ccccc2c1=O)NCC1CCCO1 (stereo not drawn)	38*	8	21*	16	34*	36*	.	.	BSA TAMRA ctr=-16;TCR-CD3 inh conf=40*
Cc1cc(N2CCCN(C)CC2)n2nc(C)nc2n1	.	0	.	5	.	.	.	.
C#CCn1cc(/C=N/Nc2nc3ccccc3[nH]2)c2ccccc21	43*	55*	-5	24	29*	45*	.	61*
O=S1(=O)CC(N2CCCCC2)CN1Cc1cn(Cc2ccc(F)cc2)nn1 (stereo not drawn)	.	-3	-3	-3	.	.	.	.
CCOC(=O)c1nn(-c2ccc(OC)cc2)c(=O)c2c(N)scc12	5	8	-1	2	2	.	.	.
CCOc1ccc(Nc2ccc(N)c(S(=O)(=O)O)c2)cc1	93*	21*	42*	107*	.	53*	55*	9	BSA TAMRA ctr=2;TCR-CD3 inh conf=21*
O=C1CC(c2ccc(O)cc2)Oc2cc(O)cc(O)c21 (stereo not drawn)	7	4	10	-6	4	.	.	.
O=C1C=CC(=O)c2c(O)c(CO)c(CO)c(O)c21	46*	53*	78*	62*	.	57*	.	44*	BSA TAMRA ctr=-3;TCR-CD3 inh conf=59*
COc1ccc2c3c(cccc13)C(=O)CC2	141*	73*	57*	87*	.	3	5	3	BSA TAMRA ctr=14;TCR-CD3 inh conf=7
O=c1cc(-c2ccccc2)oc2c1ccc1ccccc12	.	-11	1	-3	.	.	.	.
COc1cccc(/C=N/Nc2ccc([N+](=O)[O-])cc2)c1O	-3	-1	14	1	6	.	.	.
Cn1c(=O)c(NCCO)c2c3c(cccc31)C(=O)c1ccccc1-2	60*	58*	71*	93*	95*	72*	85*	117*	BSA TAMRA ctr=117*;TCR-CD3 inh conf=80*
O=Nc1c(O)c2ccccc2c2ccccc12	62*	30*	0	51*	15	78*	58*	24*
CNc1ccc(Br)cc(C(=O)/C=C/c2ccc(OC)cc2OC)c1=O	50*	21*	19*	36*	25*	17	30*	7	BSA TAMRA ctr=-5;TCR-CD3 inh conf=8
SMILES	HTRA1 inhibitor	SIAE primary	TCR CD3 inh	ABHD4 inh	pPAFAH inh	HTRA1 conf	ABHD4 confirm	SIAE inh conf	others
O=C(N/N=C/c1cc(Br)c(O)c(Br)c1)c1cc2c(ccc3ccccc32)o1	46*	57*	15	11	.	49*	.	26*
COc1cccc2c1C(=O)c1c(O)c3c(c(O)c1C2=O)CC(O)(C(C)=O)CC3OC1CC(O)C(O)C(C)O1 (stereo not drawn)	73*	68*	134*	79*	.	74*	.	55*	BSA TAMRA ctr=180*;TCR-CD3 inh conf=142*
O=C(Nc1ccc(S(=O)(=O)Nc2nccs2)cc1)c1ccncc1	.	-1	-2	-4	.	.	.	.
CC1(C)OC(C)(C)/C(=C/Nc2ccc(O)cc2)C1=O	63*	33*	33*	62*	21	21	25	9	BSA TAMRA ctr=9;TCR-CD3 inh conf=14
COc1cc(OC)c(C2Nc3cccc4cccc(c34)N2)c(OC)c1	52*	21*	-3	50*	.	19	36*	7
CC(C)[C@H](N)C(=O)N[C@H]1CCC2C3CC=C4C[C@@H](O)CC[C@]4(C)C3CC[C@@]21C (stereo partly drawn)	-10	-3	-2	1	.	.	.	.
COC(=O)[C@]12C[C@H](CC(=O)NCC34CC5CC(CC(C5)C3)C4)C(=O)N(Cc3ccc(Cl)cc3Cl)C1=C[C@H](C(C)(C)C)O[C@@H]2C	.	8	.	-1	.	.	.	.
COC(=O)CC1C(=O)NCCN1C(=O)c1ccc2oc(C(C)C)nc2c1 (stereo not drawn)	3	-5	7	-1	5	.	.	.
CCOc1cccc(CNc2ccc(O)cc2)c1OCc1ccc(Cl)cc1	49*	29*	16	41*	33*	19	36*	8
CC(=O)NCCNc1nc2cc(-c3cccc(Cl)c3)sc2c(=O)n1C	.	-27	-1	-3	.	.	.	.
COc1ccc(CNc2cccc3[nH]c(C(F)(F)F)nc23)cc1OC	40*	19*	3	-2	4	12	.	4
COc1cccc2c1-c1c(O)cccc1C2=O	-1	3	0	-1	4	.	.	.
C=C1N(C)c2cc([N+](=O)[O-])c(N)cc2C1(C)C	54*	18*	1	23	6	33	.	15
COCCCNC(=O)[C@H]1O[C@@H](n2cnc3c(=O)[nH]c(N)nc32)[C@H](O)[C@@H]1O	.	4	3	2	.	.	.	.
Cc1ccc(NS(=O)(=O)c2cc(C(=O)Nc3cccc([N+](=O)[O-])c3)ccc2C)cc1	-96	-70	3	-23	-1	.	.	.
